Experimental data collected from several papers.
Compare with care: the assays were run in different laboratories.
ANKK1: Ankyrin repeat and protein kinase domain-containing protein 1 (ANKK1, Homo sapiens, UniProt Q8NFD2)
SP140: SP140 (Homo sapiens, UniProt Q13342)

Structure (SMILES) | target | test | test system | setting | measurement | result
Cc1ccc(C(=O)Nc2ccc(CN3CCN(C)CC3)c(C(F)(F)F)c2)cc1C#Cc1cnc2cccnn12 | ANKK1 | cell-free assay | – | 23.5 nM | remaining signal | 56%
Cc1cnc(Nc2ccc(OCCN3CCCC3)cc2)nc1Nc1cccc(S(=O)(=O)NC(C)(C)C)c1 | SP140 | thermal stability, DSF | – | 10 µM | ΔTm | -0.01 °C
CC(C)(O)[C@H]1CC[C@H](Nc2ccc3ncc(-c4cccc(C(F)(F)F)c4)n3n2)CC1 | Cyclin-dependent kinase 1, with cyclin E (CDK1, Homo sapiens, UniProt P06493) | enzyme activity, inhibitor | – | 1 µM | remaining activity | 107%
CCCOc1ccc(OC)c(F)c1C(=O)c1ccc(C(=O)N[C@@H]2CNC[C@H]2NC(=O)c2ccc3[nH]ncc3c2)cc1 | Serine/threonine-protein kinase Sgk2 (SGK2, Homo sapiens, UniProt Q9HBY8) | enzyme activity, inhibitor | – | 0.5 µM | remaining activity | 16%
Oc1ccc(-c2nc(-c3ccncc3)c(-c3ccc(F)cc3)[nH]2)cc1 | SP140 | thermal stability, DSF | – | 10 µM | ΔTm | 0.36 °C
Cc1cc2c(cc1N1C(=O)c3cccc4c(Cl)ccc(c34)C1=O)n(C)c(=O)n2C | SP140 | thermal stability, DSF | – | 10 µM | ΔTm | -0.9 °C
Nc1ncnc2occ(-c3ccc(NC(=O)Nc4cc(C(F)(F)F)ccc4F)cc3)c12 | ANKK1 | cell-free assay | – | 20 µM | remaining signal | 3.6%
CC(C)(C)c1nc2c(s1)c1nc(N)ncc1c1ccc(NS(=O)(=O)c3c(F)cccc3F)c(F)c12 | Cyclin-dependent kinase 1, with cyclin A2 (CDK1, Homo sapiens, UniProt P06493) | enzyme activity, inhibitor, radiometric | – | 1 µM | remaining activity | 100%
CN(C)C1CCN(CC#Cc2nn(C3CCCC3)c3nc(NCc4ccccc4)ncc23)C1 (stereo not shown) | Proto-oncogene tyrosine-protein kinase Src (SRC, Homo sapiens, UniProt P12931) | enzyme activity, inhibitor, FRET | – | 0.1 µM | inhibition | -1%
CC(C)(C)c1nc(-c2cccc(NS(=O)(=O)c3c(F)cccc3F)c2F)c(-c2ccnc(N)n2)s1 | Cyclin-dependent kinase 1, with cyclin E1 (CDK1, Homo sapiens, UniProt P06493) | enzyme activity, inhibitor, radiometric | – | 1 µM | remaining activity | 57%
Oc1c(Br)cc(Oc2ccc(Br)cc2Br)cc1Br | Sulfotransferase 1E1 (SULT1E1, Homo sapiens, UniProt P49888) | enzyme activity, substrate | – | – | Km | 4.23 µM
Cc1ccc(S(=O)(=O)Nc2ccc(-n3nc(C(F)(F)F)cc3C(F)(F)F)cc2)cc1 | Calcium release-activated calcium channel protein 1 (Rattus norvegicus, UniProt Q5M848) | ion current, inhibitor, patch clamp | RBL-2H3 | 3 µM | remaining activity | 60%
OCc1cc(C(O)CNCCCCCCOCCCCc2ccccc2)ccc1O (stereo not shown) | C-X-C chemokine receptor type 4 (CXCR4, Homo sapiens, UniProt P61073) | calcium signal, antagonist | U87.CD4.CXCR4 | 0.8 µM | inhibition | 9%
